Measured values published in ChEMBL document CHEMBL4316592, “Synthesis of new derivatives of boehmeriasin A and their biological evaluation in liver cancer” (Eur J Med Chem, 2019).
The source made the active and inactive calls. The calls are words filed in the database; no cut-off is given here.

Key:
Hep 3B2 = test: Cytotoxicity against human Hep3B cells after 72 hrs by SRB assay; assay type: functional, cell-based
How it was run: (§1)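 SRB assay. Cells plated per well (HCT116 3000; Huh7, Hep3B, HepG2, MCF-7 2000; Mahlavu, FOCUS, SNU475 1000) and grown 24 h. Compounds came from 20 mM DMSO stocks and were tested in triplicate, 40 to 2,5 (or 2,5 to 0,03) per printed range, for 72 h. Cells fixed in 10% TCA, stained with 0.4% SRB, dye dissolved in 10 mM Tris, A515 read. IC50 derived after DMSO normalization.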

SNU-475 = test: Cytotoxicity against human SNU475 cells after 72 hrs by SRB assay; assay type: functional, cell-based; how it was run: as §1
HepG2 = test: Cytotoxicity against human HepG2 cells after 72 hrs by SRB assay; assay type: functional, cell-based; details: hepg2; how it was run: as §1
Mahlavu [1] = test: Cytotoxicity against human Mahlavu cells after 72 hrs by SRB assay; assay type: functional, cell-based; how it was run: as §1
Huh-7 [2] = test: Cytotoxicity against human HuH7 cells after 72 hrs by SRB assay; assay type: functional, cell-based; how it was run: as §1
[3] = Cytotoxicity against human FOCUS cells after 72 hrs by SRB assay; assay type: functional, cell-based; how it was run: as §1
MCF7 = test: Cytotoxicity against human MCF7 cells after 72 hrs by SRB assay; assay type: functional, cell-based; how it was run: as §1
MCF-12A = test: Cytotoxicity against human MCF12A cells after 72 hrs by SRB assay; assay type: cell-based
HCT-116 = test: Cytotoxicity against human HCT116 cells after 72 hrs by SRB assay; assay type: functional, cell-based; how it was run: as §1
Huh-7 [4] = test: Induction of apoptosis in human HuH7 cells assessed as increase in cytochrome C levels by Hoechst staining-based assay; assay type: functional, cell-based
How it was run: (§2)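 Cells were seeded on coverslips and treated after 24 h with compound at a single concentration for 72 h. Camptothecin was the positive control, with DMSO solvent control at matched volume. Cells were fixed in ice-cold methanol for 15 min, then given anti-cytochrome c (1:100 in 0.1% TBS-Tween) for 1 h and FITC secondary (1:200) for 1 h. Nuclei were counterstained and imaged by fluorescence microscopy.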

Mahlavu [5] = test: Induction of apoptosis in human Mahlavu cells assessed as increase in cytochrome C levels by Hoechst staining-based assay; assay type: functional, cell-based; how it was run: as §2
Huh-7 [6] = test: Induction of apoptosis in human HuH7 cells assessed as late apoptotic cells at 1 uM after 48 hrs by Annexin V-FITC/propidium iodide staining-based flow cytometric analysis (reference value: 2.53%); assay type: functional
Mahlavu [7] = test: Induction of apoptosis in human Mahlavu cells assessed as necrotic cells at 1 uM after 48 hrs by Annexin V-FITC/propidium iodide staining-based flow cytometric analysis (reference value: 0.07%); assay type: functional
Mahlavu [8] = test: Induction of apoptosis in human Mahlavu cells assessed as necrotic cells at 1 uM after 72 hrs by Annexin V-FITC/propidium iodide staining-based flow cytometric analysis (reference value: 0.22%); assay type: functional
Huh-7 [9] = test: Induction of apoptosis in human HuH7 cells assessed as early apoptotic cells at 1 uM after 24 hrs by Annexin V-FITC/propidium iodide staining-based flow cytometric analysis (reference value: 0.17%); assay type: functional
Mahlavu [10] = test: Induction of apoptosis in human Mahlavu cells assessed as late apoptotic cells at 1 uM after 48 hrs by Annexin V-FITC/propidium iodide staining-based flow cytometric analysis (reference value: 1.45%); assay type: functional
Huh-7 [11] = test: Induction of apoptosis in human HuH7 cells assessed as viable cells at 1 uM after 72 hrs by Annexin V-FITC/propidium iodide staining-based flow cytometric analysis (reference value: 97.20%); assay type: functional; details: Huh-7, 72 h, read-out: Activity
Huh-7 [12] = test: Induction of apoptosis in human HuH7 cells assessed as necrotic cells at 1 uM after 24 hrs by Annexin V-FITC/propidium iodide staining-based flow cytometric analysis (reference value: 0.03%); assay type: functional
Mahlavu [13] = test: Induction of apoptosis in human Mahlavu cells assessed as late apoptotic cells at 1 uM after 24 hrs by Annexin V-FITC/propidium iodide staining-based flow cytometric analysis (reference value: 1.28%); assay type: functional
Mahlavu [14] = test: Induction of apoptosis in human Mahlavu cells assessed as necrotic cells at 1 uM after 24 hrs by Annexin V-FITC/propidium iodide staining-based flow cytometric analysis (reference value: 0.13%); assay type: functional
Huh-7 [15] = test: Induction of apoptosis in human HuH7 cells assessed as early apoptotic cells at 1 uM after 72 hrs by Annexin V-FITC/propidium iodide staining-based flow cytometric analysis (reference value: 0.03%); assay type: functional
Mahlavu [16] = test: Induction of apoptosis in human Mahlavu cells assessed as viable cells at 1 uM after 48 hrs by Annexin V-FITC/propidium iodide staining-based flow cytometric analysis (reference value: 98.48%); assay type: functional; details: read-out: Activity
Mahlavu [17] = test: Induction of apoptosis in human Mahlavu cells assessed as viable cells at 1 uM after 24 hrs by Annexin V-FITC/propidium iodide staining-based flow cytometric analysis (reference value: 98.51%); assay type: functional; details: read-out: Activity
Huh-7 [18] = test: Induction of apoptosis in human HuH7 cells assessed as necrotic cells at 1 uM after 48 hrs by Annexin V-FITC/propidium iodide staining-based flow cytometric analysis (reference value: 0.02%); assay type: functional
Mahlavu [19] = test: Induction of apoptosis in human Mahlavu cells assessed as early apoptotic cells at 1 uM after 24 hrs by Annexin V-FITC/propidium iodide staining-based flow cytometric analysis (reference value: 0.09%); assay type: functional
Huh-7 [20] = test: Induction of apoptosis in human HuH7 cells assessed as late apoptotic cells at 1 uM after 72 hrs by Annexin V-FITC/propidium iodide staining-based flow cytometric analysis (reference value: 2.34%); assay type: functional
Mahlavu [21] = test: Induction of apoptosis in human Mahlavu cells assessed as early apoptotic cells at 1 uM after 48 hrs by Annexin V-FITC/propidium iodide staining-based flow cytometric analysis (reference value: 0%); assay type: functional
Mahlavu [22] = test: Induction of apoptosis in human Mahlavu cells assessed as early apoptotic cells at 1 uM after 72 hrs by Annexin V-FITC/propidium iodide staining-based flow cytometric analysis (reference value: 0.24%); assay type: functional
MCF-10A = test: Cytotoxicity against human MCF10A cells after 72 hrs by SRB assay; assay type: cell-based
Huh-7 [23] = test: Induction of apoptosis in human HuH7 cells assessed as necrotic cells at 1 uM after 72 hrs by Annexin V-FITC/propidium iodide staining-based flow cytometric analysis (reference value: 0.43%); assay type: functional
Mahlavu [24] = test: Induction of apoptosis in human Mahlavu cells assessed as late apoptotic cells at 1 uM after 72 hrs by Annexin V-FITC/propidium iodide staining-based flow cytometric analysis (reference value: 3.48%); assay type: functional
Huh-7 [25] = test: Induction of apoptosis in human HuH7 cells assessed as viable cells at 1 uM after 24 hrs by Annexin V-FITC/propidium iodide staining-based flow cytometric analysis (reference value: 97.30%); assay type: functional; details: Huh-7, 24 h, read-out: Activity
Mahlavu [26] = test: Induction of apoptosis in human Mahlavu cells assessed as viable cells at 1 uM after 72 hrs by Annexin V-FITC/propidium iodide staining-based flow cytometric analysis (reference value: 96.05%); assay type: functional; details: read-out: Activity
Mahlavu [27] = test: Induction of apoptosis in human Mahlavu cells assessed as chromatin condensation at 1 uM by Hoechst staining-based assay; assay type: functional, cell-based
Mahlavu [28] = test: Induction of apoptosis in human Mahlavu cells assessed as apoptotic body formation at 1 uM by Hoechst staining-based assay; assay type: functional, cell-based
Huh-7 [29] = test: Induction of apoptosis in human HuH7 cells assessed as late apoptotic cells at 1 uM after 24 hrs by Annexin V-FITC/propidium iodide staining-based flow cytometric analysis (reference value: 2.51%); assay type: functional
Huh-7 [30] = test: Induction of apoptosis in human HuH7 cells assessed as viable cells at 1 uM after 48 hrs by Annexin V-FITC/propidium iodide staining-based flow cytometric analysis (reference value: 97.42%); assay type: functional; details: Huh-7, 48 h, read-out: Activity
Huh-7 [31] = test: Induction of apoptosis in human HuH7 cells assessed as early apoptotic cells at 1 uM after 48 hrs by Annexin V-FITC/propidium iodide staining-based flow cytometric analysis (reference value: 0.02%); assay type: functional
[32] = Homo sapiens, Mahlavu, 72 h, read-out: IC50
[33] = Homo sapiens, Huh-7, 72 h, read-out: IC50
[34] = Homo sapiens, MCF7, 72 h, read-out: IC50
[35] = Homo sapiens, HCT-116, 72 h, read-out: IC50
[36] = Homo sapiens, MCF-12A, 72 h, read-out: IC50

COc1ccc2cc(CN3CCCCC3C(=O)[O-])c3cc(OC)c(OC)cc3c2c1.[K+] (configuration not stated)
IC50 (Hep 3B2; hep 3b2): Not Active
IC50 (SNU-475; snu-475): Not Active
IC50 (HepG2): Not Active
IC50 (Mahlavu [1]; mahlavu): Not Active
IC50 (Huh-7 [2]; huh-7): Not Active
IC50 [3]: Not Active
IC50 (MCF7; mcf7): Not Active
IC50 (MCF-12A; mcf-12a): Non-Toxic
IC50 (HCT-116; hct-116): Not Active

COc1ccc2c3c(c4cc(OC)c(OC)cc4c2c1)CN1CCCCC1C3=O (configuration not stated)
IC50 (Hep 3B2; Homo sapiens, Hep3B, 72 h, read-out: IC50): 45 µM
IC50 (SNU-475; Homo sapiens, SNU-475, 72 h, read-out: IC50): 19.1 µM
IC50 (HepG2): Not Active
IC50 (Mahlavu [1]; [32]): 35 µM
IC50 (Huh-7 [2]; [33]): 12 µM
IC50 ([3]; Homo sapiens, 72 h, read-out: IC50): 5 µM
IC50 (MCF7; [34]): 7 µM
IC50 (MCF-12A; mcf-12a): Non-Toxic
IC50 (HCT-116; [35]): 8.1 µM

COc1ccc(/C=C(/C(=O)NCCCn2ccnc2)c2ccc(OC)c(OC)c2)cc1
IC50 (Mahlavu [1]; mahlavu): Not Active
IC50 (Huh-7 [2]; huh-7): Not Active

COc1ccc2cc(C(=O)NCCCn3ccnc3)c3cc(OC)c(OC)cc3c2c1
IC50 (Mahlavu [1]; [32]): 54 µM
IC50 (Huh-7 [2]; [33]): 19.2 µM

COc1ccc(/C=C(/CNCCCn2ccnc2)c2ccc(OC)c(OC)c2)cc1
IC50 (Mahlavu [1]; [32]): 13.8 µM
IC50 (Huh-7 [2]; [33]): 9.3 µM

COc1ccc2cc(CNCCCn3ccnc3)c3cc(OC)c(OC)cc3c2c1
IC50 (Mahlavu [1]; mahlavu): Not Active
IC50 (Huh-7 [2]; huh-7): Not Active

CC[C@@]1(O)C(=O)OCc2c1cc1n(c2=O)Cc2cc3ccccc3nc2-1
Activity (Huh-7 [4]): Active
Activity (Mahlavu [5]): Active

COc1ccc2c3c(c4cc(OC)c(OC)cc4c2c1)CN1CCCC[C@@H]1[C@@H]3O (racemic)
Activity (Huh-7 [6]): 6.75%
Activity (Mahlavu [7]): 0.54%
Activity (Mahlavu [8]): 1.59%
Activity (Huh-7 [9]): 0.05%
Activity (Mahlavu [10]): 29.29%
viability at 1 µM (Huh-7 [11]): 83%
Activity (Huh-7 [12]): 0.02%
Activity (Mahlavu [13]): 6.72%
Activity (Mahlavu [14]): 0.58%
Activity (Huh-7 [15]): 0%
viability at 1 µM (Mahlavu [16]): 70.2%
viability at 1 µM (Mahlavu [17]): 92.7%
Activity (Huh-7 [18]): 0.21%
Activity (Mahlavu [19]): 0.03%
Activity (Huh-7 [20]): 16.83%
Activity (Mahlavu [21]): 0%
Activity (Mahlavu [22]): 0%
IC50 (MCF-10A): 0.14 µM
Activity (Huh-7 [23]): 0.16%
Activity (Mahlavu [24]): 69.05%
viability at 1 µM (Huh-7 [25]): 99.1%
viability at 1 µM (Mahlavu [26]): 29.4%
Activity (Mahlavu [27]): Active
IC50 (Mahlavu [1]; [32]): > 0.05 µM
IC50 (Huh-7 [2]; [33]): 0.017 µM
Activity (Mahlavu [28]): Active
Activity (Huh-7 [29]): 0.82%
viability at 1 µM (Huh-7 [30]): 93%
IC50 (MCF7; [34]): 0.021 µM
IC50 (MCF-12A; [36]): 0.1 µM
Activity (Huh-7 [31]): 0.07%
IC50 (HCT-116; [35]): 0.007 µM

COc1ccc2c3c(c4cc(OC)c(OC)cc4c2c1)CN1CCCC[C@@H]1[C@H]3O (racemic)
Activity (Huh-7 [6]): 3.38%
Activity (Mahlavu [7]): 0.32%
Activity (Mahlavu [8]): 0.61%
Activity (Huh-7 [9]): 0%
Activity (Mahlavu [10]): 5.9%
viability at 1 µM (Huh-7 [11]): 95%
Activity (Huh-7 [12]): 0.07%
Activity (Mahlavu [13]): 3.47%
Activity (Mahlavu [14]): 0.33%
Activity (Huh-7 [15]): 0.05%
viability at 1 µM (Mahlavu [16]): 93.8%
viability at 1 µM (Mahlavu [17]): 96.2%
Activity (Huh-7 [18]): 0.13%
Activity (Mahlavu [19]): 0.02%
Activity (Huh-7 [20]): 4.69%
Activity (Mahlavu [21]): 0%
Activity (Mahlavu [22]): 0%
IC50 (MCF-10A): 0.8 µM
Activity (Huh-7 [23]): 0.23%
Activity (Mahlavu [24]): 10.53%
viability at 1 µM (Huh-7 [25]): 99.1%
viability at 1 µM (Mahlavu [26]): 88.9%
Activity (Mahlavu [27]): Active
IC50 (Mahlavu [1]; [32]): > 0.05 µM
IC50 (Huh-7 [2]; [33]): 0.306 µM
Activity (Mahlavu [28]): Active
Activity (Huh-7 [29]): 0.81%
viability at 1 µM (Huh-7 [30]): 96.4%
IC50 (MCF7; [34]): 0.016 µM
IC50 (MCF-12A; [36]): > 0.05 µM
Activity (Huh-7 [31]): 0.07%
IC50 (HCT-116; [35]): 0.043 µM
